Test [1] concerns the target Leukotriene B4 receptor 1 (Homo sapiens) (UniProt Q15722). Briefly: Inhibition of binding of [3H]LTB4 to the leukotriene B4 receptor of human peripheral neutrophils (PMN) at a concentration of 10 uM. The procedure, abridged:
(§1)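 Neutrophils isolated by Ficoll-Hypaque centrifugation, dextran 70 sedimentation and hypotonic lysis (≥90% neutrophils, ≥90% viable), 2 × 10^7 cells/mL in Hank's balanced salt solution with 0.1% ovalbumin. Compound in DMSO plus 2.65 nM [3H]LTB4 (stock), 10 min at 4 °C. Cells spun through dibutyl/dinonyl phthalate (7:2), pellet counted by scintillation. Triplicate incubations averaged. Reported as % inhibition of specific binding; nonspecific binding taken with >2000-fold excess unlabeled LTB4.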

Test [2] has the same target. Description: Inhibition of [3H]LTB4 binding to leukotriene B4 receptor from human peripheral neutrophils (PMN), at a concentration of 1 uM. The procedure, abridged: as §1

As a reminder, the inhibition is the relative decrease from the control value, in per cent.

Leukotriene B4 receptor 1 (Homo sapiens), sequence (Q15722 whole entry): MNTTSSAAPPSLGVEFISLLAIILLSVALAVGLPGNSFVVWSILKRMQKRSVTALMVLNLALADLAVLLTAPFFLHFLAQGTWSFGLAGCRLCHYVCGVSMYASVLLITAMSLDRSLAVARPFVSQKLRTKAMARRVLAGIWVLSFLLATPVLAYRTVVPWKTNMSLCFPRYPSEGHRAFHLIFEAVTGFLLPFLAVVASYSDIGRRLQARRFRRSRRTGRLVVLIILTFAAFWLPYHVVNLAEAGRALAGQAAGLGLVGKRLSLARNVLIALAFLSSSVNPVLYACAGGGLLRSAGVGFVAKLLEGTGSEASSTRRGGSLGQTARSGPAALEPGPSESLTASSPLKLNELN

In the case of `CCCc1cc(C(C)=O)c(O)cc1OCCCCC(=O)O`, the inhibition in test [1] turned out to be 11%; in test [2], 0%.

Regarding `C#CCCCCOc1cc(O)c(C(C)=O)cc1CC=C`, the results for the inhibition in test [1] and in test [2] were 74% and 29%, respectively.

Regarding `CC(=O)c1ccc(OCCCCC#N)cc1O`, the inhibition in test [1] and in test [2] was 0% throughout.

As for `CCc1cc(C(C)=O)c(O)cc1OCCCCCCC(=O)NC`, the inhibition in test [1] came to 97%; in test [2], 54%.

Consider `CC(=O)c1cc(C)c(OCCCCC#N)cc1O`, for which the inhibition in test [1] is 79%; in test [2], 35%.

With `CCc1cc(C(C)=O)c(O)cc1OCCCCN(C)C`, the figures for the inhibition in test [1] and in test [2] were 4% and 3%, respectively.

Consider `C=CCCCCOc1cc(O)c(C(C)=O)cc1CC=C`, for which the inhibition in test [1] amounted to 73%; in test [2] it was 27%.

As to `C=CCc1cc(C(=O)c2ccccc2)c(O)cc1OCCCCC#N`, the inhibition in test [1] came out at 33%; in test [2], 5%.

Take `C=CCc1cc(C(C)=O)c(O)cc1OCCCCO`: the inhibition was determined as 48% in test [1] and 9% in test [2].

Turning to `CCCc1cc(C(C)=O)c(O)cc1OCCCCCC(=O)O`, the inhibition in test [1] amounted to 73%; in test [2], 24%.

For the compound `CCc1cc(C(C)=O)c(O)cc1OCCCCCCC(=O)O`, the inhibition in test [1] was determined as 87%; in test [2] it was 38%.

With `CCc1cc(C(C)=O)c(O)cc1OCc1ccc(C(=O)O)cc1`, the inhibition in test [1] was 22%; in test [2], 0%.

With `CCc1cc(C(C)=O)c(O)cc1OCCCCCCC(=O)Nc1nn[nH]n1`, the values for the inhibition in test [1] and in test [2] were 101% and 83%, respectively.

For `C=CCc1cc(C(C)=O)c(O)cc1OCCCCCC(C)=O`, the inhibition in test [1] came out at 98%; in test [2], 58%.

Take `CCCc1cc(C(C)=O)c(O)cc1OCCCCC#N`: the results for the inhibition in test [1] and in test [2] were 84% and 37%, respectively.

Regarding `C=CCc1cc(C(C)=O)c(O)cc1OCCCCCC(=O)OC`, the inhibition came to 106% in test [1] and 65% in test [2].

With `C=CCc1cc(C(C)=O)c(O)cc1OCCCCCCCC#N`, the inhibition came out at 88% in test [1] and 52% in test [2].

Regarding `C=CCc1cc(C(=O)CC)c(O)cc1OCCCCC#N`, the inhibition is 77% in test [1] and 36% in test [2].

As for `CCC1(c2ccc(N)cc2)CCC(=O)NC1=O` (configuration not stated), the results for the inhibition in test [1] and in test [2] were 82% and 29%, respectively.

Regarding `CCCCCCc1cc(C(C)=O)c(O)cc1OCCCCC#N`, the inhibition is 51% in test [1] and 13% in test [2].

Take `C=CCc1cc(C(=O)CCCCCCCCC)c(O)cc1OCCCCC#N`: the inhibition stood at 10% in test [1] and 7% in test [2].

`CCCc1cc(C(C)=O)c(Cl)cc1OCCCCC#N`: the inhibition turned out to be 35% in test [1] and 13% in test [2].

Take `CCCCCc1cc(C(C)=O)c(O)cc1OCCCCC#N`: the inhibition in test [1] worked out at 31%; in test [2] it was 14%.

For `C=CCc1cc(C(C)=O)c(O)cc1OCCCCCC(C)(C)O`, the values for the inhibition in test [1] and in test [2] were 98% and 60%, respectively.

For the compound `C=CCc1cc(C(C)=O)c(O)cc1OCc1ccc(C#N)cc1`, the inhibition was determined as 22% in test [1] and 28% in test [2].

Take `CCc1cc(C(C)=O)c(O)cc1OCCCCCCc1nnn[nH]1`: the results for the inhibition in test [1] and in test [2] were 91% and 60%, respectively.

Regarding `C=CCc1cc(C(C)=O)c(O)cc1OCCCCCCCCC#N`, the inhibition worked out at 86% in test [1] and 50% in test [2].

On to `COCc1cc(C(C)=O)c(O)cc1OCCCCCCC#N`, for which the inhibition in test [1] is 47%; in test [2], 7%.

For the compound `CCc1cc(C(C)=O)c(O)cc1OCCCCC#N`, the results for the inhibition in test [1] and in test [2] were 92% and 57%, respectively.

For the compound `C=CCc1cc(C(C)=O)c(O)cc1OCC#N`, the values for the inhibition in test [1] and in test [2] were 20% and 2%, respectively.

For the compound `CCCCc1cc(C(C)=O)c(O)cc1OCCCCC#N`, the inhibition in test [1] was 41%; in test [2] it was 13%.

Regarding `CCc1cc(C(C)=O)c(O)cc1OCCCCc1nnn[nH]1`, the inhibition in test [1] turned out to be 49%; in test [2] it was 19%.

Turning to `CCc1cc(C(C)=O)c(O)cc1OCCCCCn1cncn1`, the inhibition in test [1] worked out at 82%; in test [2] it was 30%.

Turning to `CC(=O)c1cc(C(C)=O)c(OCCCCC#N)cc1O`, the inhibition in test [1] amounted to 8%; in test [2], 0%.

For the compound `C=CCc1cc(C(C)=O)c(O)cc1OCCCCCCCCCCC#N`, the figures for the inhibition in test [1] and in test [2] were 50% and 14%, respectively.

In the case of `CCCc1cc(C(C)=O)c(O)cc1OCCCCNC(C)=O`, the inhibition in test [1] came to 71%; in test [2], 23%.

Take `C=CCc1cc(C(C)=O)c(O)cc1OCCCCC`: the results for the inhibition in test [1] and in test [2] were 60% and 23%, respectively.

`CCc1cc(C(C)=O)c(O)c(C)c1OCCCCCC(C)(C)c1nnn[nH]1`: the inhibition came to 42% in test [1] and 9% in test [2].

For the compound `CC(=O)c1cc(CC2CO2)c(OCCCCC#N)cc1O` (configuration not stated), the inhibition in test [1] stood at 62%; in test [2], 24%.

On to `CCc1cc(C(C)=O)c(O)cc1OCCCCCC[S+](C)[O-]` (configuration not stated), for which the inhibition in test [1] stood at 92%; in test [2], 50%.

Take `CCc1cc(C(C)=O)c(O)cc1OCCCCCCSC`: the inhibition in test [1] was 71%; in test [2] it was 14%.

For `CCCc1cc(C(C)=O)c(O)cc1OCCCCN`, the inhibition turned out to be 6% in test [1] and 0% in test [2].

In the case of `CCc1cc(C(C)=O)c(O)cc1OCCCCCCC#N`, the inhibition turned out to be 103% in test [1] and 73% in test [2].

Take `CCc1cc(C(C)=O)c(O)cc1OCCCCCCC(=O)N(C)C`: the inhibition in test [1] came out at 100%; in test [2], 61%.

Take `CC(=O)c1cc(C(C)(C)C)c(OCCCCCC(C)(C)C#N)cc1O`: the inhibition came to 1% in test [1] and 2% in test [2].

For the compound `C=CCc1cc(C(C)=O)c(O)cc1OCCCCCCC#N`, the inhibition in test [1] worked out at 97%; in test [2] it was 63%.

Regarding `C=CCc1cc(C(C)=O)c(O)cc1OCCCCCCC`, the results for the inhibition in test [1] and in test [2] were 31% and 8%, respectively.

As to `C=CCc1cc(C(C)=O)c(O)cc1OCCCCCC(N)=O`, the inhibition in test [1] amounted to 88%; in test [2], 37%.

As for `CC(=O)c1cc(CC(C)O)c(OCCCCC#N)cc1O` (configuration not stated), the inhibition in test [1] is 10%; in test [2], 6%.

As for `CSCc1cc(C(C)=O)c(O)cc1OCCCCCCC#N`, the inhibition was determined as 97% in test [1] and 64% in test [2].

In the case of `C=CCc1cc(C(C)=O)c(O)cc1OCCCC`, the inhibition in test [1] was found to be 32%; in test [2], 8%.

On to `C=CCc1cc(C(C)=O)c(O)cc1OCCCCCC`, for which the inhibition is 50% in test [1] and 9% in test [2].

Take `C=CCc1cc(C(C)=O)c(O)cc1OCCCCC#N`: the inhibition was 92% in test [1] and 57% in test [2].

Regarding `C=CCc1cc(C(C)=O)c(O)cc1OCCCCCC(=O)N(C)C`, the inhibition in test [1] worked out at 92%; in test [2], 54%.

Take `CCc1cc(C(C)=O)c(O)cc1Oc1cccc(C#N)c1`: the inhibition in test [1] was 11%; in test [2], 8%.

Take `CC(=O)c1cc(C=O)c(OCCCCC#N)cc1O`: the inhibition in test [1] was 6%; in test [2], 3%.

The values above are taken from ChEMBL document CHEMBL1126041, “Leukotriene B4 receptor antagonists: the LY255283 series of hydroxyacetophenones” (J Med Chem, 1992).
